Test results: ChEMBL document CHEMBL3745596, “Chlorophenoxy aminoalkyl derivatives as histamine H(3)R ligands and antiseizure agents” (Bioorg Med Chem, 2016)
pKi: −log10 of the molar value. The source made the active and inactive calls.

Key:
[1] = test system: Mus musculus; assay: Anticonvulsant activity in CF1 albino mouse assessed as protection against subcutaneous pentetrazole-induced seizure at 30 mg/kg, ip after 0.5 hrs; format: functional, organism-based
How it was run: (§1)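 Male CF-1 mice, ip in 0.5% methylcellulose; pentetrazole at CD97 (85 mg/kg) injected subcutaneously in a loose fold of neck skin. Observed 30 min; absence of even a threshold seizure (single clonic spasm lasting at least 5 s) counted as protection. Scored protected/tested, or ED50.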

[2] = test system: Mus musculus; assay: Neurotoxicity in CF1 albino mouse assessed as death at 300 mg/kg, ip after 0.5 hrs by rotarod test; format: toxicity, organism-based; settings: in vivo
How it was run: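 Male albino CF-1 mice dosed ip with compound suspended in 0.5% methylcellulose, then placed on a 1-inch knurled plastic rod turning at 6 rpm. A fall three times within 1 min counted as neurotoxicity. Observations were made at 0.5 h and 4 h after dosing. Result given as animals showing toxicity per animals tested, with the kind of toxicity recorded.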

[3] = test system: Rattus norvegicus; assay: Anticonvulsant activity in Sprague-Dawley rat assessed as protection against maximal electroshock-induced seizure at 30 mg/kg, po; format: functional
[4] = test system: Mus musculus; assay: Anticonvulsant activity in CF1 albino mouse assessed as protection against maximal electroshock-induced seizure at 3 mg/kg, ip after 0.5 hrs; format: functional, organism-based
How it was run: (§2)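 Male CF-1 mice dosed ip as suspension in 0.5% methylcellulose. Corneal electrodes deliver 60 Hz alternating current, 50 mA for […], after a drop of 0.5% tetracaine HCl in 0.9% NaCl per eye. Protection means abolition of hindlimb tonic extension; scored as protected/tested, or ED50 with 95% confidence interval.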

[5] = Neuroprotective activity in hippocampal slice (unknown origin) assessed as protection against NMDA-induced cell death using propidium iodide staining; format: functional; settings: Hippocampus
How it was run: (§3)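 Organotypic hippocampal slice cultures exposed to NMDA or kainic acid alone or with compound; propidium iodide in all wells; PI fluorescence intensity of slices, proportional to cell death, compared with excitotoxin-only slices; qualitative.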

[6] = test system: Rattus norvegicus; assay: Protective index, ratio of TD50 for ip dosed Sprague-Dawley rat to ED50 for ip dosed Sprague-Dawley rat assessed as protection against maximal electroshock-induced seizure after 0.5 hrs; format: functional
How it was run: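 PI = TD50/ED50. Male CF-1 mice or male Sprague–Dawley rats given compound ip as 0.5% methylcellulose suspension. MES: 60 Hz corneal current, 50 mA mice or 150 mA rats, for […] after tetracaine eye drops; protection is abolition of hindlimb tonic extension.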

[7] = test system: Rattus norvegicus; assay: Neurotoxicity in Sprague-Dawley rat at 30 mg/kg, ip after 1 hr by rotarod test; format: toxicity, organism-based; settings: in vivo
How it was run: (§4)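 Male Sprague–Dawley rats given compound ip as a suspension in 0.5% methylcellulose, groups of four. Rotarod: 1 inch knurled rod at 6 rpm; three falls within 1 min counts as neurotoxic. Scored as number toxic/number tested at pretreatment times between 0.25 and 4 h, or at the stated time.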

[8] = test system: Mus musculus; assay: Neurotoxicity in CF1 albino mouse at 3 mg/kg, ip after 0.5 hrs by rotarod test; format: toxicity, organism-based; settings: in vivo
How it was run: (§5)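 Rotarod neurotoxicity in male albino CF-1 mice dosed ip with compound suspended in 0.5% methylcellulose. Animal placed on a 1 inch diameter knurled plastic rod rotating at 6 rpm. Neurotoxicity scored when the animal falls off three times within 1 min. Readout is number of animals toxic/number tested at the stated time after dosing. TD50 with 95% confidence interval from the quantitative study.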

[9] = test system: Rattus norvegicus; assay: Anticonvulsant activity in Sprague-Dawley rat assessed as protection against maximal electroshock-induced seizure at 30 mg/kg, ip after 4 hrs; format: functional, organism-based
[10] = test system: Rattus norvegicus; assay: Anticonvulsant activity in ip dosed Sprague-Dawley rat assessed as protection against maximal electroshock-induced seizure after 0.25 hrs; format: functional
[11] = test system: Mus musculus; assay: Neurotoxicity in CF1 albino mouse at 30 mg/kg, ip after 0.5 hrs by rotarod test; format: toxicity, organism-based; settings: in vivo; how it was run: as §5
[12] = test system: Rattus norvegicus; assay: Neurotoxicity in Sprague-Dawley rat at 30 mg/kg, ip after 0.5 hrs by rotarod test; format: toxicity, organism-based; settings: in vivo; how it was run: as §4
[13] = test system: Mus musculus; assay: Anticonvulsant activity in CF1 albino mouse assessed as protection against subcutaneous pentetrazole-induced seizure at 30 mg/kg, ip after 4 hrs; format: functional, organism-based; how it was run: as §1
[14] = test system: Mus musculus; assay: Neurotoxicity in CF1 albino mouse at 10 mg/kg, ip after 0.5 hrs by rotarod test; format: toxicity, organism-based; settings: in vivo
How it was run: (§6)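 Rotarod neurotoxicity in male CF-1 mice dosed ip as 0.5% methylcellulose suspension: mouse placed on 1 inch knurled rod rotating at 6 rpm; toxicity when the animal falls off three times within 1 min, with other signs noted. Scored as toxic/tested at 0.5 h and 4 h.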

[15] = test system: Mus musculus; assay: Neurotoxicity in CF1 albino mouse assessed as unable to grasp rotarod, sedated and myoclonic jerks at 100 mg/kg, ip after 0.5 hrs by rotarod test; format: toxicity, organism-based; settings: in vivo; how it was run: as §6
[16] = test system: Rattus norvegicus; assay: Neurotoxicity in Sprague-Dawley rat at 30 mg/kg, ip after 4 hrs by rotarod test; format: toxicity, organism-based; settings: in vivo; how it was run: as §4
[17] = test system: Mus musculus; assay: Anticonvulsant activity in CF1 albino mouse assessed as protection against 6 Hz-psychomotor-induced seizure at 50 mg/kg, ip after 2 hrs; format: functional, organism-based
How it was run: (§7)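 Male CF-1 mice, ip suspension in 0.5% methylcellulose. Corneal stimulation 0.2 ms monopolar rectangular pulses at 6 Hz, 32 mA for 3 s via constant-current device; mice without minimal clonic phase seizure counted protected. Groups of four; read at 0.25, 0.5, 1, 2, 4 h; result as protected/tested.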

[18] = test system: Mus musculus; assay: Neurotoxicity in CF1 albino mouse at 50 mg/kg, ip after 0.5 hrs by rotarod test; format: toxicity, organism-based; settings: in vivo; how it was run: as §5
[19] = test system: Mus musculus; assay: Neurotoxicity in CF1 albino mouse at 50 mg/kg, ip after 1 hr by rotarod test; format: toxicity, organism-based; settings: in vivo; how it was run: as §5
[20] = test system: Mus musculus; assay: Anticonvulsant activity in CF1 albino mouse assessed as protection against 6 Hz-psychomotor-induced seizure at 50 mg/kg, ip after 0.25 hrs; format: functional, organism-based; how it was run: as §7
[21] = test system: Mus musculus; assay: Neurotoxicity in ip dosed CF1 albino mouse after 0.25 hrs by rotarod test; format: toxicity, organism-based; settings: in vivo
How it was run: as §5, with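 “dosing.” for “dosing. TD50 with 95% confidence interval from the quantitative study.”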

[22] = test system: Mus musculus; assay: Anticonvulsant activity in CF1 albino mouse assessed as protection against 6 Hz-psychomotor-induced seizure at 50 mg/kg, ip after 4 hrs; format: functional, organism-based; how it was run: as §7
[23] = test system: Mus musculus; assay: Neurotoxicity in CF1 albino mouse at 30 mg/kg, ip after 4 hrs by rotarod test; format: toxicity, organism-based; settings: in vivo; how it was run: as §5
[24] = test system: Mus musculus; assay: Anticonvulsant activity in CF1 albino mouse temporal lobe epilepsy model at 30 mg/kg, ip; format: functional, organism-based
How it was run: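 Adult male CF1 mice corneal-kindled to 5 consecutive secondarily generalized seizures (Racine stage 4 or 5). Four fully kindled mice dosed ip and tested 0.5 h later; seizure score below 3 counted protected.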

[25] = test system: Mus musculus; assay: Neurotoxicity in CF1 albino mouse at 50 mg/kg, ip after 2 hrs by rotarod test; format: toxicity, organism-based; settings: in vivo; how it was run: as §5
[26] = test system: Rattus norvegicus; assay: Anticonvulsant activity in Sprague-Dawley rat assessed as protection against pilocarpine-induced convulsive status epilepticus at 65 mg/kg, ip; format: functional, organism-based
How it was run: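 Male Sprague Dawley rats (150–180 g) dosed ip, pilocarpine 50 mg/kg ip given; compound dosed immediately at first behavioral Stage 3 seizure or 30 min later. Number protected from Racine Stage 3 or greater seizures recorded.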

[27] = test system: Mus musculus; assay: Anticonvulsant activity in CF1 albino mouse assessed as protection against maximal electroshock-induced seizure at 30 mg/kg, ip after 4 hrs; format: functional, organism-based; how it was run: as §2
[28] = test system: Mus musculus; assay: Anticonvulsant activity in CF1 albino mouse assessed as protection against maximal electroshock-induced seizure at 10 mg/kg, ip after 0.5 hrs; format: functional, organism-based; how it was run: as §2
[29] = test system: Mus musculus; assay: Anticonvulsant activity in CF1 albino mouse assessed as protection against 6 Hz-psychomotor-induced seizure at 50 mg/kg, ip after 1 hr; format: functional, organism-based; how it was run: as §7
[30] = test system: Rattus norvegicus; assay: Anticonvulsant activity in ip dosed Sprague-Dawley rat assessed as protection against subcutaneous pentetrazole-induced seizure after 0.25 hrs; format: functional
[31] = test system: Mus musculus; assay: Neurotoxicity in CF1 albino mouse at 45 mg/kg, ip after 0.25 to 0.5 hrs by rotarod test; format: toxicity, organism-based; settings: in vivo; how it was run: as §5
[32] = test system: Rattus norvegicus; assay: Neurotoxicity in Sprague-Dawley rat at 30 mg/kg, ip after 0.25 hrs by rotarod test; format: toxicity, organism-based; settings: in vivo; how it was run: as §4
[33] = test system: Mus musculus; assay: Neurotoxicity in CF1 albino mouse at 100 mg/kg, ip after 4 hrs by rotarod test; format: toxicity, organism-based; settings: in vivo; how it was run: as §5
[34] = test system: Mus musculus; assay: Anticonvulsant activity in CF1 albino mouse assessed as protection against maximal electroshock-induced seizure at 100 mg/kg, ip after 0.5 hrs; format: functional, organism-based; how it was run: as §2
[35] = test system: Rattus norvegicus; assay: Neurotoxicity in Sprague-Dawley rat at 30 mg/kg, ip after 2 hrs by rotarod test; format: toxicity, organism-based; settings: in vivo; how it was run: as §4
[36] = test system: Mus musculus; assay: Neurotoxicity in CF1 albino mouse at 300 mg/kg, ip after 4 hrs by rotarod test; format: toxicity, organism-based; settings: in vivo; how it was run: as §5
[37] = test system: Mus musculus; assay: Neurotoxicity in CF1 albino mouse at 50 mg/kg, ip after 0.25 hrs by rotarod test; format: toxicity, organism-based; settings: in vivo; how it was run: as §5
[38] = test system: Mus musculus; assay: Anticonvulsant activity in CF1 albino mouse assessed as protection against maximal electroshock-induced seizure at 30 mg/kg, ip after 0.5 hrs; format: functional, organism-based; how it was run: as §2
[39] = test system: Mus musculus; assay: Neurotoxicity in CF1 albino mouse at 50 mg/kg, ip after 4 hrs by rotarod test; format: toxicity, organism-based; settings: in vivo; how it was run: as §5
[40] = target: Histamine H3 receptor (Homo sapiens, UniProt Q9Y5N1); assay: Displacement of [3H]-Nalpha-methylhistamine from human recombinant histamine H3 receptor expressed in HEK293 cells after 90 mins; format: cell-based
Sequence of Histamine H3 receptor (Q9Y5N1 whole entry): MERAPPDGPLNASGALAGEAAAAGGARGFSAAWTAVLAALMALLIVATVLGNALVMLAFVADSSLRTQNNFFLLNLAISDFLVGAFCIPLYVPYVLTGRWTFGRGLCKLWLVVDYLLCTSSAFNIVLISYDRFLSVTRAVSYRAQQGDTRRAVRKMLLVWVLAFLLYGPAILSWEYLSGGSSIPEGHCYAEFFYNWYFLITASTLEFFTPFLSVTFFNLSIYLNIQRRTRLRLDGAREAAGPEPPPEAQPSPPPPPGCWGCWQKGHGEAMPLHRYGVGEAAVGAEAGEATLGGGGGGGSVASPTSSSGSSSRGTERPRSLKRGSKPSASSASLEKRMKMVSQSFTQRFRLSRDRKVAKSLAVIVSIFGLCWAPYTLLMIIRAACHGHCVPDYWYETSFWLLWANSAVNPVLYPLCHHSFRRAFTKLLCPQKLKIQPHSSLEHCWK

[41] = Neuroprotective activity in hippocampal slice (unknown origin) assessed as protection against kainic acid-induced cell death using propidium iodide staining; format: functional; settings: Hippocampus; how it was run: as §3

Clc1ccc(OCCCCCCN2CCCCCC2)cc1.O=C(O)C(=O)O
Activity [1]: inactive | Activity [2]: Toxic | Activity [3]: 25% | Activity [4]: inactive | Activity [5]: inactive | Ratio TD50/ED50 [6]: 3.2 | Activity [7]: Non-toxic | Activity [8]: Non-toxic | Activity [9]: inactive | ED50 [10]: 14 mg/kg | Activity [11]: Non-toxic | Activity [12]: Non-toxic | Activity [13]: inactive | Activity [14]: Non-toxic | Activity [15]: Toxic | Activity [16]: Non-toxic | Activity [17]: inactive | Activity [18]: Non-toxic | Activity [19]: Non-toxic | Activity [20]: inactive | TD50 (median neurotoxic dose) [21]: 36.2 mg/kg | Activity [22]: inactive | Activity [23]: Non-toxic | Activity [24]: inactive | Activity [25]: Non-toxic | Activity [26]: Active | Activity [27]: inactive | Activity [28]: inactive | Activity [29]: inactive | ED50 [30]: > 47 mg/kg | Activity [31]: Toxic | Activity [32]: Non-toxic | Activity [33]: Non-toxic | Activity [34]: Active | Activity [35]: Non-toxic | Activity [36]: Non-toxic | Activity [37]: Non-toxic | Activity [38]: Active | Activity [39]: Non-toxic | pKi [40]: 6.63 | Activity [41]: inactive
